Laboratory results published in ChEMBL document CHEMBL5303300, “EUbOPEN Chemogenomics Library - Multiplex” (2023).
Several values for one entry are separate records, joined by “and”; a condition that tells them apart may be missing. Identical values can stand only once.

How the values were obtained:
Assay type in all cases: toxicity, cell-based
[1] = test system: Fibroblast; assay: Multiplex assay against human fibroblast; conditions: 10 µM, compound concentration 10 uM, number of replicates 2
In short: (§1)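 Imaging took place on a CQ1 microscope at 37°C and 5% CO2 once compound had been added to live cells stained at seeding with Hoechst33342, BioTracker Green Microtubule Cytoskeleton Dye, MitoTracker Red and Annexin V Alexa Fluor 680. CellPathfinder machine-learning gating classed cells as Hoechst high-intensity objects or normal cells, classed normal cells as having healthy, pyknosed or fragmented nuclei, and classed pyknosed cells as mitotic or apoptotic. Tubulin, mitochondrial-mass and membrane-permeability phenotypes are per cents of the healthy-nucleus cells.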

[2] = test system: HEK-293T; assay: Multiplex assay against HEK293T; conditions: human, 10 µM, compound concentration 10 uM, number of replicates 2; in short: as §1
[3] = test system: U2OS; assay: Multiplex assay against U2OS; conditions: human, 10 µM, compound concentration 10 uM, number of replicates 2; in short: as §1

CNC(=O)c1nn(C)c2c1C(C)(C)Cc1cnc(Nc3ccc(N4CCN(C)CC4)cc3)nc1-2 [MILCICLIB]
Population Apoptotic (%) ([1]; 12 h): 44% and 41% and 38% and 43%
Population Fragmented Nuclei (%) ([1]; 12 h): 8% and 14% and 10% and 12%
Population Healthy Nuclei (%) ([1]; 12 h): 78% and 69% and 75% and 76%
Population Hoechst High Intensity Objects (%) ([1]; 12 h): 0%
Population Membrane Permeable-Phenotype (%) ([1]; 12 h): 10% and 5% and 9% and 11%
Population Mitochondria Different-Phenotype (%) ([1]; 12 h): 6% and 10% and 4%
Population Mitotic Cells (%) ([1]; 12 h): 56% and 58% and 61%
Population Normal (%) ([1]; 12 h): 99% and 100%
Population Pyknosed Nuclei (%) ([1]; 12 h): 12% and 16% and 13% and 10%
Population Tubulin-Different-Phenotype (%) ([1]; 12 h): 77% and 75% and 67% and 55%
Total Cell Count ([1]; 12 h): 202 and 150 and 248 and 210
Population Apoptotic (%) ([1]; 24 h): 50% and 39% and 52%
Population Fragmented Nuclei (%) ([1]; 24 h): 18% and 13% and 19%
Population Healthy Nuclei (%) ([1]; 24 h): 71% and 74% and 70% and 73%
Population Hoechst High Intensity Objects (%) ([1]; 24 h): 0%
Population Membrane Permeable-Phenotype (%) ([1]; 24 h): 6% and 0% and 4% and 3%
Population Mitochondria Different-Phenotype (%) ([1]; 24 h): 7% and 9% and 11% and 6%
Population Mitotic Cells (%) ([1]; 24 h): 50% and 60% and 47%
Population Normal (%) ([1]; 24 h): 99% and 100%
Population Pyknosed Nuclei (%) ([1]; 24 h): 9% and 12% and 7%
Population Tubulin-Different-Phenotype (%) ([1]; 24 h): 75% and 71% and 65% and 55%
Total Cell Count ([1]; 24 h): 250 and 149 and 287 and 240
Population Apoptotic (%) ([1]; 48 h): 60% and 63% and 72% and 73%
Population Fragmented Nuclei (%) ([1]; 48 h): 16% and 21% and 20% and 22%
Population Healthy Nuclei (%) ([1]; 48 h): 71% and 58% and 67% and 63%
Population Hoechst High Intensity Objects (%) ([1]; 48 h): 0%
Population Membrane Permeable-Phenotype (%) ([1]; 48 h): 7% and 6% and 3% and 2%
Population Mitochondria Different-Phenotype (%) ([1]; 48 h): 11% and 9% and 13% and 6%
Population Mitotic Cells (%) ([1]; 48 h): 40% and 36% and 27% and 26%
Population Normal (%) ([1]; 48 h): 100%
Population Pyknosed Nuclei (%) ([1]; 48 h): 12% and 20% and 13%
Population Tubulin-Different-Phenotype (%) ([1]; 48 h): 66% and 57% and 56% and 48%
Total Cell Count ([1]; 48 h): 241 and 162 and 294 and 249
Population Apoptotic (%) ([2]; 12 h): 71% and 63% and 94% and 80%
Population Fragmented Nuclei (%) ([2]; 12 h): 2% and 5% and 0%
Population Healthy Nuclei (%) ([2]; 12 h): 86% and 83% and 89% and 90%
Population Hoechst High Intensity Objects (%) ([2]; 12 h): 16% and 14% and 15% and 12%
Population Membrane Permeable-Phenotype (%) ([2]; 12 h): 3% and 1% and 0% and 2%
Population Mitochondria Different-Phenotype (%) ([2]; 12 h): 81% and 80% and 79% and 71%
Population Normal (%) ([2]; 12 h): 83% and 85% and 84% and 87%
Population Pyknosed Nuclei (%) ([2]; 12 h): 10% and 7% and 8%
Population Tubulin-Different-Phenotype (%) ([2]; 12 h): 94% and 95% and 91%
Total Cell Count ([2]; 12 h): 247 and 254 and 304 and 272
Population Apoptotic (%) ([2]; 24 h): 73% and 83% and 95% and 70%
Population Fragmented Nuclei (%) ([2]; 24 h): 3% and 4% and 1%
Population Healthy Nuclei (%) ([2]; 24 h): 91% and 89% and 88% and 93%
Population Hoechst High Intensity Objects (%) ([2]; 24 h): 16% and 15% and 14%
Population Membrane Permeable-Phenotype (%) ([2]; 24 h): 2% and 0% and 1%
Population Mitochondria Different-Phenotype (%) ([2]; 24 h): 86% and 85% and 82% and 78%
Population Normal (%) ([2]; 24 h): 83% and 84% and 85%
Population Pyknosed Nuclei (%) ([2]; 24 h): 5% and 6%
Population Tubulin-Different-Phenotype (%) ([2]; 24 h): 93% and 92% and 90%
Total Cell Count ([2]; 24 h): 355 and 365 and 395
Population Apoptotic (%) ([2]; 48 h): 82% and 77% and 88% and 76%
Population Fragmented Nuclei (%) ([2]; 48 h): 3% and 1%
Population Healthy Nuclei (%) ([2]; 48 h): 90% and 88% and 93%
Population Hoechst High Intensity Objects (%) ([2]; 48 h): 19% and 16% and 11% and 14%
Population Membrane Permeable-Phenotype (%) ([2]; 48 h): 2% and 1% and 0%
Population Mitochondria Different-Phenotype (%) ([2]; 48 h): 91% and 90% and 94% and 89%
Population Mitotic Cells (%) ([2]; 48 h): 17% and 22% and 12% and 23%
Population Normal (%) ([2]; 48 h): 80% and 83% and 88% and 85%
Population Pyknosed Nuclei (%) ([2]; 48 h): 5% and 8% and 6% and 4%
Population Tubulin-Different-Phenotype (%) ([2]; 48 h): 93% and 89% and 88%
Total Cell Count ([2]; 48 h): 395 and 386 and 413 and 401
Population Apoptotic (%) ([3]; 12 h): 66% and 80% and 69% and 62%
Population Healthy Nuclei (%) ([3]; 12 h): 67% [middle of 4 runs]
Population Hoechst High Intensity Objects (%) ([3]; 12 h): 0%
Population Mitochondria Different-Phenotype (%) ([3]; 12 h): 50% and 57% and 45% and 40%
Population Mitotic Cells (%) ([3]; 12 h): 33% and 19% and 30% and 37%
Population Normal (%) ([3]; 12 h): 100% and 99%
Population Pyknosed Nuclei (%) ([3]; 12 h): 39% [middle of 4 runs]
Population Tubulin-Different-Phenotype (%) ([3]; 12 h): 85% and 92% and 76% and 74%
Population Apoptotic (%) ([3]; 24 h): 85% and 89% and 80%
Population Healthy Nuclei (%) ([3]; 24 h): 50% [middle of 4 runs]
Population Hoechst High Intensity Objects (%) ([3]; 24 h): 0%
Population Mitochondria Different-Phenotype (%) ([3]; 24 h): 78% and 64% and 65% and 59%
Population Mitotic Cells (%) ([3]; 24 h): 14% and 10% and 19%
Population Normal (%) ([3]; 24 h): 100% and 99%
Population Pyknosed Nuclei (%) ([3]; 24 h): 57% and 43% and 45% and 36%
Population Tubulin-Different-Phenotype (%) ([3]; 24 h): 78% and 92% and 77% and 69%
Population Apoptotic (%) ([3]; 48 h): 93% and 84% and 92% and 89%
Population Healthy Nuclei (%) ([3]; 48 h): 26% [middle of 4 runs]
Population Hoechst High Intensity Objects (%) ([3]; 48 h): 0% and 1%
Population Membrane Permeable-Phenotype (%) ([3]; 48 h): 28% and 36% and 26%
Population Mitochondria Different-Phenotype (%) ([3]; 48 h): 100% and 54% and 69%
Population Mitotic Cells (%) ([3]; 48 h): 6% and 15% and 7% and 10%
Population Normal (%) ([3]; 48 h): 100% and 98%
Population Pyknosed Nuclei (%) ([3]; 48 h): 76% and 42% and 68% and 57%
Population Tubulin-Different-Phenotype (%) ([3]; 48 h): 71% and 81% and 77%
